Measurements as given in ChEMBL document CHEMBL1811853, “Design and evaluation of 3-aminopyrazolopyridinone kinase inhibitors inspired by the natural product indirubin” (Bioorg Med Chem, 2011).
In brackets after ≈: the same amount, converted by molar mass.

Columns and labels:
[1] = Aqueous solubility of the compound by HPLC analysis; type: physicochemical; details: water
In short: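 Solubility determined by HPLC measurement of the concentration in saturated aqueous solutions of the compounds.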

[2] = target: Proto-oncogene tyrosine-protein kinase Src (Homo sapiens, UniProt P12931); test: Inhibition of SRC at 30 uM by microfluidic mobility shift assay
In short: (§1)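 Single-concentration screen, singlicate, 30 uM final (diluted from 1 mM DMSO solutions), fluorescently tagged peptide substrate appropriate to each kinase, ATP at apparent Km for each protein. Phosphorylated and unphosphorylated peptides separated electrophoretically; conversion is the phosphorylated peak area over the sum of both peaks. No-inhibitor and no-ATP controls; H89 reference on each plate.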

[3] = target: Tyrosine-protein kinase Lyn (Homo sapiens, UniProt P07948); test: Inhibition of LYN at 30 uM by microfluidic mobility shift assay; in short: as §1
[4] = target: Ribosomal protein S6 kinase alpha-1 (Homo sapiens) (UniProt Q15418); test: Inhibition of RSK1 at 30 uM by microfluidic mobility shift assay; in short: as §1
[5] = target: Tyrosine-protein kinase Lck (Homo sapiens, UniProt P06239); test: Inhibition of LCK at 30 uM by microfluidic mobility shift assay; in short: as §1
[6] = target: Mitogen-activated protein kinase 14 (Homo sapiens, UniProt Q16539); test: Inhibition of p38alpha at 30 uM by microfluidic mobility shift assay; in short: as §1
[7] = Inhibition of PKA at 30 uM by microfluidic mobility shift assay; in short: as §1
[8] = target: RAC-beta serine/threonine-protein kinase (Homo sapiens) (UniProt P31751); test: Inhibition of AKT2 at 30 uM by microfluidic mobility shift assay; in short: as §1
[9] = target: Mitogen-activated protein kinase 1 (Homo sapiens) (UniProt P28482); test: Inhibition of ERK2 at 30 uM by microfluidic mobility shift assay; in short: as §1
[10] = target: MAP kinase-activated protein kinase 2 (Homo sapiens, UniProt P49137); test: Inhibition of MAPKAPK2 at 30 uM by microfluidic mobility shift assay; in short: as §1
[11] = target: Tyrosine-protein kinase ABL1 (Homo sapiens, UniProt P00519); test: Inhibition of ABL at 30 uM by microfluidic mobility shift assay; in short: as §1
[12] = target: Glycogen synthase kinase-3 beta (Homo sapiens) (UniProt P49841); test: Inhibition of GSK3B at 30 uM by microfluidic mobility shift assay; in short: as §1
[13] = target: T1, Serine/threonine-protein kinase Chk1 (Homo sapiens) (UniProt O14757); test: Inhibition of CHK1 at 30 uM by microfluidic mobility shift assay; in short: as §1
T1 sequence (whole entry): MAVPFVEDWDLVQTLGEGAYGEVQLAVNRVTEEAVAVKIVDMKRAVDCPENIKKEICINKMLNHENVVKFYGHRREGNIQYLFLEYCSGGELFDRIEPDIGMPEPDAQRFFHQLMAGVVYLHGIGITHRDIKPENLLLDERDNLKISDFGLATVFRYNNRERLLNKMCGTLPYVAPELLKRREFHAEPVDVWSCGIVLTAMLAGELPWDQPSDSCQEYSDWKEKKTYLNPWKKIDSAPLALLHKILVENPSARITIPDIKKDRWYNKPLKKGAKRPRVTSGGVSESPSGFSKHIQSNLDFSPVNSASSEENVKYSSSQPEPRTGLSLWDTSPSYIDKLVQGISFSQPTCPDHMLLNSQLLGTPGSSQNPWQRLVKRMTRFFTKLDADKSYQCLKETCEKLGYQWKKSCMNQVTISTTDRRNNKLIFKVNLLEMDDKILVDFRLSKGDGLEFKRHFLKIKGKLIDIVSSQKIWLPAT

[14] = target: T2, Serine/threonine-protein kinase D2 (Homo sapiens) (UniProt Q9BZL6); test: Inhibition of PKD2 at 30 uM by microfluidic mobility shift assay; in short: as §1
T2 sequence (whole entry): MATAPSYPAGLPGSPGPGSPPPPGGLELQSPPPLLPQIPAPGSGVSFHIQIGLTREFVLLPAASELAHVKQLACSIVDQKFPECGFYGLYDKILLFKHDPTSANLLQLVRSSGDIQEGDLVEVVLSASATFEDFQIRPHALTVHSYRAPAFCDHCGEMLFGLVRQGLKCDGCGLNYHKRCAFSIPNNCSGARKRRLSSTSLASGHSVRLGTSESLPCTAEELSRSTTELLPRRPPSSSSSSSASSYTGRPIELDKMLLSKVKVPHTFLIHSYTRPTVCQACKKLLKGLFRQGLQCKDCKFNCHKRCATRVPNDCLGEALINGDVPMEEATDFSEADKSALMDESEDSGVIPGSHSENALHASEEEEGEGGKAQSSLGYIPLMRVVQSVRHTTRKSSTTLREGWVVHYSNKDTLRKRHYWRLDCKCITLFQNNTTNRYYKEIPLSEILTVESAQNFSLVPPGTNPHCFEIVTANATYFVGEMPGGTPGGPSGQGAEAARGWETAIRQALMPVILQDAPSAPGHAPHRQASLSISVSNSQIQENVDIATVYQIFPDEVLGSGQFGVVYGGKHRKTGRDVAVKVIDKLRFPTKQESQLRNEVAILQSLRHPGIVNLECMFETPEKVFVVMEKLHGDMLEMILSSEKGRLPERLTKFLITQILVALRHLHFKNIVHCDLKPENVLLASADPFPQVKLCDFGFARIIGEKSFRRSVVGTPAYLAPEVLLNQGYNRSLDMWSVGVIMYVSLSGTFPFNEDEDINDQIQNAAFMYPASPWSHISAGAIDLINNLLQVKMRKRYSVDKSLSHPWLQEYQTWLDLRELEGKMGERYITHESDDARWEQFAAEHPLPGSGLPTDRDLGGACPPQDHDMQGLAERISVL

[15] = target: T3, MAP kinase-activated protein kinase 5 (Homo sapiens) (UniProt Q8IW41); test: Inhibition of PRAK1 at 30 uM by microfluidic mobility shift assay; in short: as §1
T3 sequence (whole entry): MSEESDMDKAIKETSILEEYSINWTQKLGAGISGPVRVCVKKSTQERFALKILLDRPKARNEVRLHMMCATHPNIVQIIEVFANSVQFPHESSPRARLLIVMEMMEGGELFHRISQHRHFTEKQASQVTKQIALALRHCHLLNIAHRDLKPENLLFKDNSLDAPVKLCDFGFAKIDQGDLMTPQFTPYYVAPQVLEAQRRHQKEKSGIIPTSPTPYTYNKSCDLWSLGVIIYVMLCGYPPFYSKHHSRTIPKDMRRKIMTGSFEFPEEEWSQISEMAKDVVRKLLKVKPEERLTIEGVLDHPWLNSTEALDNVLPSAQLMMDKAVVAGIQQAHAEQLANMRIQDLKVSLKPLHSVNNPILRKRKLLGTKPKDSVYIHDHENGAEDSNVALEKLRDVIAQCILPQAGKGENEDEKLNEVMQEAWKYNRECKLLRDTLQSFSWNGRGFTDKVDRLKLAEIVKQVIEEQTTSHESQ

[16] = target: T4, Aurora kinase A (Homo sapiens) (UniProt O14965); test: Inhibition of AurA at 30 uM by microfluidic mobility shift assay; in short: as §1
T4 sequence (whole entry): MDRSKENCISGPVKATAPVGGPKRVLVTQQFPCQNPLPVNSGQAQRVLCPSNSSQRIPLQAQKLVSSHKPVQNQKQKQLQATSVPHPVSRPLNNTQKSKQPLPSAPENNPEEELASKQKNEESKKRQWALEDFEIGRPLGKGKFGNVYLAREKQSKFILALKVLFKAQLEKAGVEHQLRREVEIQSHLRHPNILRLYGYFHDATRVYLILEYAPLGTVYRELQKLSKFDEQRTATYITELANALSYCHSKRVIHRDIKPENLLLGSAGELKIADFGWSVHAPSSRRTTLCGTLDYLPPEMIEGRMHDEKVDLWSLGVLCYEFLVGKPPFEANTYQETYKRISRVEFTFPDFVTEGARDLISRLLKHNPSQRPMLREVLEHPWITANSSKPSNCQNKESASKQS

[17] = target: RAC-alpha serine/threonine-protein kinase (Homo sapiens) (UniProt P31749); test: Inhibition of AKT1 at 30 uM by microfluidic mobility shift assay; in short: as §1
[18] = target: Serine/threonine-protein kinase Chk2 (Homo sapiens, UniProt O96017); test: Inhibition of CHK2 at 30 uM by microfluidic mobility shift assay; in short: as §1
[19] = target: Ribosomal protein S6 kinase alpha-5 (Homo sapiens) (UniProt O75582); test: Inhibition of MSK1 at 30 uM by microfluidic mobility shift assay; in short: as §1
[20] = target: Insulin receptor (Homo sapiens) (UniProt P06213); test: Inhibition of INSR at 30 uM by microfluidic mobility shift assay; in short: as §1
[21] = target: Tyrosine-protein kinase Fyn (Homo sapiens, UniProt P06241); test: Inhibition of FYN at 30 uM by microfluidic mobility shift assay; in short: as §1
[22] = target: Mitogen-activated protein kinase 3 (Homo sapiens) (UniProt P27361); test: Inhibition of ERK1 at 30 uM by microfluidic mobility shift assay; in short: as §1
[23] = target: T5, Protein kinase C zeta type (Homo sapiens) (UniProt Q05513); test: Inhibition of PKCz at 30 uM by microfluidic mobility shift assay; in short: as §1
T5 sequence (whole entry): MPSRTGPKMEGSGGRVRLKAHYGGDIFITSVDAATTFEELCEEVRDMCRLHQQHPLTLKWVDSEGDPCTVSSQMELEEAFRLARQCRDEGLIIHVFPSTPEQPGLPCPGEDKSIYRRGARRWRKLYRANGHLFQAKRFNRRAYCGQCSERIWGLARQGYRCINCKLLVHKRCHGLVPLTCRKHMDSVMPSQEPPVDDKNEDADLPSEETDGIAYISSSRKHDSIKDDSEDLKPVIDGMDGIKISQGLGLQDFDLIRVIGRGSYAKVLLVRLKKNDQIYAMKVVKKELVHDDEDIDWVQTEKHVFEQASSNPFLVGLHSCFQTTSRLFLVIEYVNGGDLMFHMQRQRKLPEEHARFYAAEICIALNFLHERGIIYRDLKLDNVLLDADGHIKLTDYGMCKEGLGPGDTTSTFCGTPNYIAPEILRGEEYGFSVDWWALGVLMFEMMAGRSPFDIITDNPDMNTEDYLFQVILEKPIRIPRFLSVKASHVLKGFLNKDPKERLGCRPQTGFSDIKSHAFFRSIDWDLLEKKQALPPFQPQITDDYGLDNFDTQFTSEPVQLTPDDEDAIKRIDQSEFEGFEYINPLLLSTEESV

Sequence of Tyrosine-protein kinase Lck (P06239 2-509 limits assumed): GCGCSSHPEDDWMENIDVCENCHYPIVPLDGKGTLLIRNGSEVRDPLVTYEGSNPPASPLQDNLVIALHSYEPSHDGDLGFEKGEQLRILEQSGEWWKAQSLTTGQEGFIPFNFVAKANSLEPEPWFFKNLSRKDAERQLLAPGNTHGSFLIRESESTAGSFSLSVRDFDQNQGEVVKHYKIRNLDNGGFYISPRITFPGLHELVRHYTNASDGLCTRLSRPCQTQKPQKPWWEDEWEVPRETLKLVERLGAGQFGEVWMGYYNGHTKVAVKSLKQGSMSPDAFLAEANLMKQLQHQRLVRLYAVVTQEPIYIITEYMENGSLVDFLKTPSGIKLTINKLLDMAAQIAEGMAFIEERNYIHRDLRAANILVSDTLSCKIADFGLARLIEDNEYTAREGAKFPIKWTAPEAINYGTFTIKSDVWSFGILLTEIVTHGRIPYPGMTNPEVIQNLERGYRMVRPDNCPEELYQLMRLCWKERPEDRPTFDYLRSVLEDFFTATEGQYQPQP
Sequence of Tyrosine-protein kinase Fyn (P06241 2-537 limits assumed): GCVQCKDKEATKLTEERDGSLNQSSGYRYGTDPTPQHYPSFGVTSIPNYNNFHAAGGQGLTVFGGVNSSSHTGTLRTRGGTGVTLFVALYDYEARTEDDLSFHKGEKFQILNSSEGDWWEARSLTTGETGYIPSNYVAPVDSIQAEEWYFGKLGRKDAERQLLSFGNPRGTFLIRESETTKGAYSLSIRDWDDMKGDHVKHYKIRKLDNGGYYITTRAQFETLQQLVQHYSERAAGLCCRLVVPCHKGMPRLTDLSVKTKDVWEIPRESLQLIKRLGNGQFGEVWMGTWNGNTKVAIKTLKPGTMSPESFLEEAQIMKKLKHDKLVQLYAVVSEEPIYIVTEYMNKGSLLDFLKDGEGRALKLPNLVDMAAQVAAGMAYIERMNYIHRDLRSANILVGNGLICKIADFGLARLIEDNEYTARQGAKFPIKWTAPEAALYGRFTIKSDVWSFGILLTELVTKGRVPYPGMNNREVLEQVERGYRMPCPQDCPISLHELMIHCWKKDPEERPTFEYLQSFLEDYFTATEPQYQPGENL
Sequence of Mitogen-activated protein kinase 1 (Homo sapiens) (P28482 whole entry): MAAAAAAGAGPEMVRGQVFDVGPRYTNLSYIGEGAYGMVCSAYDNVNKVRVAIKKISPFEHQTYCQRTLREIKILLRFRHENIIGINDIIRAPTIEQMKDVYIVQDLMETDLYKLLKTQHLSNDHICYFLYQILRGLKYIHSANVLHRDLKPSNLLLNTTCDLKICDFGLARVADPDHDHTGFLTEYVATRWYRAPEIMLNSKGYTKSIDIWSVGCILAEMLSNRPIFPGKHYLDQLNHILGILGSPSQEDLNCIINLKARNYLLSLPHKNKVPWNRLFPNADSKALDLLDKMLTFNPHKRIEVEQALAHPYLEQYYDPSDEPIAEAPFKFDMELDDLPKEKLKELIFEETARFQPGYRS
Sequence of Tyrosine-protein kinase ABL1 (P00519 whole entry): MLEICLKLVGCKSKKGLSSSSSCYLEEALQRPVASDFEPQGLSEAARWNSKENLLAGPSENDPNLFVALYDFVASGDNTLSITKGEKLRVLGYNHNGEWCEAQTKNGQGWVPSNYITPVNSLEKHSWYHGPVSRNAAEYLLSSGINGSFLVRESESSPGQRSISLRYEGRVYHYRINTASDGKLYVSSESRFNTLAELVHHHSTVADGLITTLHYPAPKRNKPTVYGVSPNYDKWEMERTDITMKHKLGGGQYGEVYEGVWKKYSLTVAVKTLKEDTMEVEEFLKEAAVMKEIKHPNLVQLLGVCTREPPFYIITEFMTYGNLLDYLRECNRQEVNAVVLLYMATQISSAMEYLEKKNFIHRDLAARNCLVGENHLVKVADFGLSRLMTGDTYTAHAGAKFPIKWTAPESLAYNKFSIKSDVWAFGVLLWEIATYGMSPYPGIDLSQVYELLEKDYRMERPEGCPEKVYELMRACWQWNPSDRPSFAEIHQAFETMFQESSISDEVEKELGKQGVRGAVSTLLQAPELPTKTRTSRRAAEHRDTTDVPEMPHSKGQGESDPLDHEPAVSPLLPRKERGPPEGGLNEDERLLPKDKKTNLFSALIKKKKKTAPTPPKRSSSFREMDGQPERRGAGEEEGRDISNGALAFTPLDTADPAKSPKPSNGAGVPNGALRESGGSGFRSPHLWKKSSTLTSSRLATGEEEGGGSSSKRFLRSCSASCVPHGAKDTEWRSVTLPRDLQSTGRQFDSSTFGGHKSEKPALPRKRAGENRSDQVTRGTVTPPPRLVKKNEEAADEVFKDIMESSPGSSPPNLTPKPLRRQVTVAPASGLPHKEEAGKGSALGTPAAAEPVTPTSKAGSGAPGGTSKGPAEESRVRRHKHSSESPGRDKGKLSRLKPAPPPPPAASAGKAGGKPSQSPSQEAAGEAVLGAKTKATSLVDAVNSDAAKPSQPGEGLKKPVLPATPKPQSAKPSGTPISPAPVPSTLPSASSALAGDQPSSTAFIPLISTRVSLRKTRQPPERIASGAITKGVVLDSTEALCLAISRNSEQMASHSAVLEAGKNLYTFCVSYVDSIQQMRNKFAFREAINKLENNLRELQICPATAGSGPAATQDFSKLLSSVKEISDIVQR
Sequence of Proto-oncogene tyrosine-protein kinase Src (P12931 2-536 limits assumed): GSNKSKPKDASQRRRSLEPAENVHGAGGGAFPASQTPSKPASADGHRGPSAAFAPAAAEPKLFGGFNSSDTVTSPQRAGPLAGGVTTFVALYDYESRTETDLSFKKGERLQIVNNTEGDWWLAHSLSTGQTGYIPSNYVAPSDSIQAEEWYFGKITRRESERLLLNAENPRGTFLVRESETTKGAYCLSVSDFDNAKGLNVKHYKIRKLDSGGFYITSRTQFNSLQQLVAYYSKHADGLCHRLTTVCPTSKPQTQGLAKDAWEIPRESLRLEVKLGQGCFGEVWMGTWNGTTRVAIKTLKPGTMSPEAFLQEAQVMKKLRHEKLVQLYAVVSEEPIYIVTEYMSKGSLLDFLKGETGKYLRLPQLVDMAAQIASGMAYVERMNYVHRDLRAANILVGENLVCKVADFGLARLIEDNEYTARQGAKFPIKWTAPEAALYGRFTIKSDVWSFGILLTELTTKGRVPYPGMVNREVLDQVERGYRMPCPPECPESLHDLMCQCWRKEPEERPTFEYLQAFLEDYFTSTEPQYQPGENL
Sequence of RAC-beta serine/threonine-protein kinase (Homo sapiens) (P31751 whole entry): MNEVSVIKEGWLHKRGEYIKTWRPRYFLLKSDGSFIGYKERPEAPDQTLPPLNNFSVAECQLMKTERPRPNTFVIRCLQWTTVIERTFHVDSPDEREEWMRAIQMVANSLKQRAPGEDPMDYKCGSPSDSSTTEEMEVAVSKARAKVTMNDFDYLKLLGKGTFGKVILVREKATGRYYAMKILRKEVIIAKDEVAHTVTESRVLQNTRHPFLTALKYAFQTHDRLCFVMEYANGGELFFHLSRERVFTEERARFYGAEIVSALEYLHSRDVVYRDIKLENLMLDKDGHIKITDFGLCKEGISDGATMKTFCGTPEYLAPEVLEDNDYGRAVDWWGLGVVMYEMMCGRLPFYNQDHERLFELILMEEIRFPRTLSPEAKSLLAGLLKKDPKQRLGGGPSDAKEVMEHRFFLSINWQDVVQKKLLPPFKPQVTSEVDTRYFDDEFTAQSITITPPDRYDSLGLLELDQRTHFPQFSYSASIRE
Sequence of Tyrosine-protein kinase Lyn (P07948 2-512 limits assumed): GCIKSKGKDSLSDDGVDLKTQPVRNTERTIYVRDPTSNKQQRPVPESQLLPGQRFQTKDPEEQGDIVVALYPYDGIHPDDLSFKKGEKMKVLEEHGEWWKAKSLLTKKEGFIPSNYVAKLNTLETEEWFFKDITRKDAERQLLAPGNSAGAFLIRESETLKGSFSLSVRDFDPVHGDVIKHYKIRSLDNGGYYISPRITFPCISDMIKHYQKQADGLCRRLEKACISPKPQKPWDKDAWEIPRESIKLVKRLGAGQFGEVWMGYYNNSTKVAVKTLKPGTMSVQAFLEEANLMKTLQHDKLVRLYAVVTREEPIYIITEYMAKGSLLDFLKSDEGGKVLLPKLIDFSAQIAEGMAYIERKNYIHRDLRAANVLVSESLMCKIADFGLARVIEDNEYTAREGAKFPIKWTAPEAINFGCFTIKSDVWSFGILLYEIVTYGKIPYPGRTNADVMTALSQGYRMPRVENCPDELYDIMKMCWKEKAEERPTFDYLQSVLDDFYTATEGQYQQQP
Sequence of Mitogen-activated protein kinase 14 (Q16539 whole entry): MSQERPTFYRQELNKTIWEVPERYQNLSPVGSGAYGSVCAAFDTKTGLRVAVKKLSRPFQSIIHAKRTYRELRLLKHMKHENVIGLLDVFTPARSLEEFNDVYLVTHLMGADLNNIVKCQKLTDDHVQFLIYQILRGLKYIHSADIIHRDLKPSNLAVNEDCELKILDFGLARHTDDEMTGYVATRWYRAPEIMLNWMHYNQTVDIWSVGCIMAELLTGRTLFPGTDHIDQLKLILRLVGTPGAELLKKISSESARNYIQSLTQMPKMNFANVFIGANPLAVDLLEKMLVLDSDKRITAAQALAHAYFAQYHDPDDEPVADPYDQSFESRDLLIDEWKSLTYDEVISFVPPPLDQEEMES
Sequence of Mitogen-activated protein kinase 3 (Homo sapiens) (P27361 whole entry): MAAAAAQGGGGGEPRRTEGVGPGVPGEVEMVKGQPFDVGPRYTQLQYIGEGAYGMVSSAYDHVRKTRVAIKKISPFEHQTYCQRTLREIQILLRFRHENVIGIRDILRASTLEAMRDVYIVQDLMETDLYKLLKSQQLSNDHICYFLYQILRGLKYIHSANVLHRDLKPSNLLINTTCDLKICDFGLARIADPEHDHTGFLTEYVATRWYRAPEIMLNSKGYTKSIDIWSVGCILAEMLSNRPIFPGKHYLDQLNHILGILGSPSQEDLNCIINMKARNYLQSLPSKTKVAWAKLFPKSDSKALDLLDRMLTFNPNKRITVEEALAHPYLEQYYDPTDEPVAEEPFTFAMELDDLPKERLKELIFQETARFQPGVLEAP

| solubility [1] [µg/mL] | inhibition [2] [%] | inhibition [3] [%] | inhibition [4] [%] | inhibition [5] [%] | inhibition [6] [%] | inhibition [8] [%] | inhibition [9] [%] | inhibition [10] [%] | inhibition [11] [%] | inhibition [12] [%] | inhibition [14] [%] | inhibition [15] [%] | inhibition [16] [%] | inhibition [17] [%] | inhibition [18] [%] | inhibition [19] [%] | inhibition [20] [%] | inhibition [21] [%] | inhibition [22] [%] | SMILES | other results |
| --- | --- | --- | --- | --- | --- | --- | --- | --- | --- | --- | --- | --- | --- | --- | --- | --- | --- | --- | --- | --- | --- |
| 259 (≈ 1150 µM) | 7 | 7 | 2 | 11 | 0 | 6 | 4 | 7 | 10 | 17 | 5 | 5 | 33 | 4 | 5 | 4 | 9 | 8 | 9 | Cn1nc(N)c2cnc(-c3ccccc3)cc21 | inhibition [7]: 1%; inhibition [13]: 1% |
| 1430 (≈ 4610 µM) |  |  |  |  |  |  |  |  |  |  |  |  |  |  |  |  |  |  |  | Nc1c2c(=O)[nH]c(C3CCNCC3)cc2nn1-c1ccccc1 |  |
| 24 (≈ 106 µM) |  |  |  |  |  |  |  |  |  |  |  |  |  |  |  |  |  |  |  | Nc1n[nH]c2cc(-c3ccccc3)[nH]c(=O)c12 |  |
| 7 (≈ 22.1 µM) | 71 | 71 | -2 | 73 | 78 | 4 | 8 | 9 | 42 | 16 | -3 | 6 | 4 | -8 | -1 | 2 | 10 | 62 | 14 | Cc1[nH]c(=O)c2c(N)n(-c3ccccc3)nc2c1-c1ccccc1 | inhibition [23]: 26% |
| 69 (≈ 287 µM) | 26 | 9 |  | 24 | 26 | 1 | 7 | -4 | 20 | 9 | -1 | 5 | 6 | 5 | -4 | 4 | 4 | 22 | 7 | Cc1cc2nn(-c3ccccc3)c(N)c2c(=O)[nH]1 | inhibition [7]: -8%; inhibition [13]: -9% |
